Screening results: PubChem, Johns Hopkins Ion Channel Center
RGS4 pot: RGS4 potentiators or activators, primary screen, cell-based, HEK293 M3R inducible RGS4, calcium flux. carbachol calcium flux Fluo4; active compounds read low. B-score at 10 µM. 0.92% of 310,000 active. AID 463111, 2010;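 active = B-score of the integrated calcium signal more than 4 SD below the library mean, with starting fluorescence not abnormally high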;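 also: negative B-score means reduced calcium response which marks RGS4 activation or potentiation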
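test system = M3R-expressing HEK293 line, RGS4 induced by doxycycline | probe or stimulus = carbachol at ECmax as muscarinic agonist stimulus | timing = dye loading 30 min 37 °C, buffer rest 30 min RT | signal = calcium dye Fluo4 fluorescence | evaluation = B score from integrated fluorescence ratio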
RGS4 inh: RGS4 inhibitors, primary screen, cell-based, HEK293 M3R inducible RGS4, calcium flux. B-score at 10 µM. 0.45% of 310,000 active. Fluo-4 calcium flux; active compounds read high; triggered by carbachol at its EC20;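 active = B-score, a plate-corrected calcium signal, over three deviations above library mean, with baseline fluorescence within five deviations of library mean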;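 also: RGS4 expression induced by doxycycline in cells with stable M3 receptor; B-score is computed from the integrated fluorescence ratio over baseline after carbachol; higher B-score means a larger calcium signal and so more RGS4 inhibition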
Target sequence (P49798 whole entry, looked up): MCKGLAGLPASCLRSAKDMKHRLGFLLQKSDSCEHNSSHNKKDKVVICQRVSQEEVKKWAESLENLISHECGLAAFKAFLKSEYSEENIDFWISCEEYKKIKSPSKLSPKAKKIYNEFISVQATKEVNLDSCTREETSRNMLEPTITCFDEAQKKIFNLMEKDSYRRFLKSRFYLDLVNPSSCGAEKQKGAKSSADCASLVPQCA
MrgX1 antag: antagonists of human MrgX1 receptor, primary screen, HEK293 cells, Fluo-4 calcium flux. Mas-related G-protein coupled receptor member X1 (Homo sapiens), Q96LB2. B-score at 10 µM. BAM8-22 antagonism; active compounds read low. 1.3% of 310,000 active;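 active = calcium-response B-score plate-corrected more than 3 library SD below zero, starting fluorescence within 5 deviations, no agonist response on first addition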;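 also: peak minus trough fluorescence over baseline after final BAM8-22 challenge near maximal dose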
Target sequence (Q96LB2 whole entry, looked up): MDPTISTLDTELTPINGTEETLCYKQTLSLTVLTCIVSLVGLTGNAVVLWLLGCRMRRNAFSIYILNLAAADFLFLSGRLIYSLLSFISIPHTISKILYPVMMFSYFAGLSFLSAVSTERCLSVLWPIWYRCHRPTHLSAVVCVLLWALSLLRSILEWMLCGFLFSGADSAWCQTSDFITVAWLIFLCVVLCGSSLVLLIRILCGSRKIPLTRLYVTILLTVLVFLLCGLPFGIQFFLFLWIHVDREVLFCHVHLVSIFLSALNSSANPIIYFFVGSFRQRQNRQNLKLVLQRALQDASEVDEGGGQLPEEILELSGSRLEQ
MrgX1 ag: agonists of human MrgX1 receptor, primary screen, HEK293 cells, Fluo-4 calcium flux; Mas-related G-protein coupled receptor member X1 (Homo sapiens), Q96LB2; Fluo-4 calcium fluorescence, agonist mode; active compounds read high; B-score at 10 µM; 0.44% of 310,000 active; AID 588627, 2011;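 active = calcium response B-score plate-corrected fluorescence ratio at least 3 library SD, with starting fluorescence B-score inside 5 SD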
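times = overnight plating, then 30 min 37 °C plus 30 min room-temperature dye loading | assay system = stable human MrgX1 HEK293 cell line | input = fifteen thousand cells per well | signal = kinetic calcium dye fluorescence, Fluo-4 NW | dosing = compound delivered in addition one of three | read-out = B-scored fluorescence response ratio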
MrgX1 PAM: positive allosteric modulators of MrgX1, primary screen, HEK293 cells, Fluo-4 calcium flux; FDSS; active compounds read high; B-score at 10 µM; 0.63% of 310,000 active; AID 588675, 2011;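 active = plate-corrected calcium response at least 3 library SD above typical, normal starting fluorescence, not activating the receptor alone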;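 also: compound read alongside a low EC10 to EC30 dose of BAM8-22 agonist; peak minus trough fluorescence over baseline measured at the second addition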
RGS4 act valid: reduced carbachol calcium response, RGS4-induced M3R cells, confirmation, RGS4 activator project, cell-based, HEK293 M3R/RGS4 inducible, calcium flux, duplicate. shares compounds with RGS4 pot. carbachol calcium flux Fluo4. inhibition, % at 10 µM. 89% of 1,100 active;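 active = inhibition above 3 SD of the buffer control wells, cut at about 41% in these data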;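 also: signal is the integrated peak-minus-minimum Fluo4 fluorescence over baseline ratio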
RGS4 act ctr: activity in cells without induced RGS4 expression. shares compounds with RGS4 pot. HEK293 M3R non-induced RGS4, Fluo4 calcium flux; after carbachol challenge at its EC90. inhibition, % at 10 µM. 82% of 1,100 active. AID 602283;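 active = inhibition exceeding 3 SD of buffer-only control wells, cut at about 26% in these data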;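 also: percent drop in integrated peak-minus-baseline over baseline Fluo4 ratio after carbachol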
MrgX1 ant reconf: MrgX1 receptor antagonists, duplicate retest, confirmation, HEK293 cells, Fluo-4 calcium flux; shares compounds with MrgX1 antag; BAM8-22 calcium flux; active compounds read low; remaining BAM8-22 calcium response % of control (active compounds read low), % at 10 µM; 19% of 2,300 active; AID 602420, 2012;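 active = remaining agonist calcium response no higher than 100% minus 3 SD of agonist-only control wells, with starting fluorescence near control levels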;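 also: agonist BAM8-22 given at a near maximal EC90 to ECmax level; peak minus minimum fluorescence divided by baseline after agonist addition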
HEK293 Ca flux: nonspecific calcium signal in parental HEK293, confirmation, counter-screen for MrgX1 antagonist project, parental HEK293 cells, Fluo-4 calcium flux. shares compounds with MrgX1 antag. Fluo-4 calcium fluorescence, FDSS. fluorescence ratio F(max-min)/F0 at 10 µM. 2% of 4,000 active. AID 624111, 2012;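 active = duplicate-averaged calcium fluorescence ratio at least three times the standard deviation of buffer wells, a nonspecific response in parental cells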
HEK293 Ca counter: calcium response in parental HEK293 cells, primary screen, counter-screen for MrgX1 allosteric activator project, cell-based, Fluo-4 calcium flux, duplicate; shares compounds with MrgX1 antag; Fluo-4 fluorescence ratio; active compounds read high; fluorescence ratio F(max-min)/F0 at 10 µM; 0.4% of 4,000 active; AID 624114, 2012;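 active = calcium fluorescence ratio, averaged over duplicates, at least 3 SD of the buffer-well ratio, meaning a nonspecific response in receptor-free cells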;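 also: untransfected parental HEK293 lacking MrgX1 used as counterscreen for MrgX1 allosteric activators; fluorescence change taken during the second addition on a kinetic imager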
HEK293 Ca cntr2: calcium response in parental HEK293 cells, primary screen, counter-screen for MrgX1 agonist project, cell-based, Fluo-4 calcium flux, duplicate, agonist mode | shares compounds with MrgX1 antag | Fluo-4 calcium fluorescence (FDSS); active compounds read high | fluorescence ratio F(max-min)/F0 at 10 µM | 8.7% of 4,000 active | AID 624115, 2012;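 active = calcium fluorescence ratio at least three times the spread of buffer wells, meaning a non-specific response in parental cells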
Active calls of the source: *; i = inactive; x = no result given. Compounds with a hit are over-represented: about 3.5% of the library has one in this group of screens.

SMILES	RGS4 pot	RGS4 inh	MrgX1 antag	MrgX1 ag	MrgX1 PAM	RGS4 act valid	RGS4 act ctr	others
COc1ccc(N2CCN(c3ncnc4scc(-c5ccccc5)c34)CC2)cc1	-7.88*	i	i	i	i	54.0*	0.0
COc1ccc(C2(C)NC(=O)N(CC(=O)Nc3ccc(S(=O)(=O)N4CCCC4)cc3)C2=O)cc1 (stereo unspecified)	i	i	i	i	i	x	x
COc1ccc(C2NC(=O)NC(O)(C(F)(F)F)C2C(=O)c2ccc(F)cc2)cc1 (stereo unspecified)	-8.78*	i	i	i	i	92.0*	83.3*
Cc1ccc(Nc2ccc(NCc3ccccc3)nn2)cc1C	i	i	i	i	i	x	x
COC(=O)c1ccc(CN2CCCC(CCC(=O)NCc3ccc(C)o3)C2)cc1 (stereo unspecified)	-8.99*	i	i	i	i	88.0*	70.8*
Cn1c(SCC(N)=O)nnc1-c1ccc(S(=O)(=O)N2CCCC2)cc1	i	i	i	i	i	x	x
Cc1cccc(N(CC(=O)N2CCCC2)S(C)(=O)=O)c1	i	i	i	i	i	x	x
CCN(CC)CC#CCOC(c1ccccc1)c1ccccc1	-9.21*	i	i	i	i	88.0*	56.8*
COc1ccccc1C(=O)NCC(c1cccs1)N1CCc2ccccc21 (stereo unspecified)	-7.77*	i	i	i	i	61.5*	36.3*
COc1ccc(-c2nc(-c3ccc(O)cc3O)cs2)cc1OC	-11.4*	i	x	x	x	78.0*	50.8*
O=C(NC(=S)Nc1ccccc1)c1cncc(C#Cc2ccccc2)c1	i	i	i	i	i	x	x
Cc1ccc(S(=O)(=O)NC(CC(C)C)C(=O)Oc2ccc3c4c(c(=O)oc3c2)CCC4)cc1 (stereo unspecified)	-9.42*	i	i	i	i	92.0*	91.8*
CCOC(=O)N1CCN(C(=O)C2CCC(=O)N(Cc3ccc(Cl)cc3)C2)CC1 (stereo unspecified)	i	i	i	i	i	x	x
CN1CCN(Cc2cccc(Oc3ccc(Cl)cc3)c2)CC1	-11.6*	i	i	i	i	90.5*	37.8*
COc1cccc(CC(=O)N2CCC(n3nccc3NC(=O)C3CCOC3)CC2)c1 (stereo unspecified)	i	i	i	i	i	x	x
O=C(O)CSCC(=O)Nc1ccc(-c2nc3ccccc3s2)cc1	i	i	i	i	i	x	x
COc1ccc(-c2csc3ncnc(N4CCN(c5ccccc5O)CC4)c23)cc1	-9.26*	i	i	i	i	0.0	0.0
Cc1ccc(OCc2ccc(C(=O)N3CCCC3)o2)cc1C	-7.88*	i	-5.32*	i	i	73.0*	83.8*	MrgX1 ant reconf=72.6%*;HEK293 Ca flux=i;HEK293 Ca counter=i;HEK293 Ca cntr2=i
OC(CN1CCCCCC1)CN(c1ccccc1)c1ccccc1 (stereo unspecified)	i	i	i	i	i	x	x
CCn1c(CC(=O)Nc2ccccc2)nnc1SCC(=O)Nc1nnc(C)s1	i	i	i	i	i	x	x
Cc1ccc(COc2ccc(CNCCCN3CCCCCC3=O)cc2)cc1	-12.2*	i	i	i	i	93.0*	65.3*
CCN1CCN(CCn2c(=S)[nH]c3ccccc3c2=O)CC1	-7.82*	i	i	i	i	85.0*	59.3*
CCOC(=O)Cc1csc(NC(=O)c2sc3nc4c(C)cc(C)cc4cc3c2N)n1	-8.6*	i	-9.24*	i	i	83.5*	63.3*	MrgX1 ant reconf=i;HEK293 Ca flux=i;HEK293 Ca counter=i;HEK293 Ca cntr2=i
O=C(NCCc1ccc(F)cc1)C(=O)NCC1CCCN1S(=O)(=O)c1ccccc1 (stereo unspecified)	-9.26*	i	i	i	i	89.5*	68.3*
CN1CCN(C2=Cc3ccccc3Sc3cc(F)ccc32)CC1	-12.1*	i	i	i	8.19*	92.0*	94.3*
SMILES	RGS4 pot	RGS4 inh	MrgX1 antag	MrgX1 ag	MrgX1 PAM	RGS4 act valid	RGS4 act ctr	others
O=C(NNC(=S)NC(=O)c1cccs1)c1ccc(O)cc1	i	i	i	i	i	x	x
CCOC(=O)c1sc(Nc2ccccc2)nc1C	i	i	i	i	i	x	x
COc1cccc(Cc2n[nH]c(=S)n2Cc2ccco2)c1	-10*	i	i	i	i	60.5*	83.8*
CCOC(=O)c1cc(C)nc(N2CCCCC2)c1C#N	-11.3*	i	i	i	i	0.0	0.0
Cc1nn2c(-c3cccnc3)ccnc2c1-c1ccccc1	i	i	i	i	i	x	x
COc1ccc(-c2nc(NC(=O)c3[nH]c(C)c(C(C)=O)c3C)sc2C)cc1	-11.4*	i	-8.53*	i	i	92.5*	91.8*	MrgX1 ant reconf=52.5%*;HEK293 Ca flux=i;HEK293 Ca counter=i;HEK293 Ca cntr2=i
CCN(CC)C(=O)c1[nH]cnc1C(=O)Nc1ccc(OC)cc1	i	i	i	i	i	x	x
COC(=O)c1c(NC(=O)c2ccco2)sc(C(=O)Nc2ccc(F)cc2)c1C	i	i	i	i	i	x	x
